In ChEMBL document CHEMBL4376814, “Novel cyclin-dependent kinase 9 (CDK9) inhibitor with suppression of cancer stemness activity against non-small-cell lung cancer” (Eur J Med Chem, 2019):

Key:
[1] = biological target: Serine/threonine-protein kinase pim-2 (Homo sapiens) (UniProt Q9P1W9); assay: Inhibition of recombinant human Pim-2 (2 to end residues) at 1 uM using RSRHSSYPAGT as substrate measured after 40 mins in presence of [gamma33P]ATP by scintillation counting method relative to control
[2] = biological target: LIM domain kinase 1 (Homo sapiens) (UniProt P53667); assay: Inhibition of recombinant human LIMK1 (285 to 638 residues) at 1 uM using cofilin as substrate measured after 40 mins in presence of [gamma33P]ATP by scintillation counting method relative to control
[3] = biological target: Death-associated protein kinase 2 (Homo sapiens) (UniProt Q9UIK4); assay: Inhibition of recombinant full-length human DAPK2 at 1 uM using calmodulin as substrate measured after 40 mins in presence of [gamma33P]ATP by scintillation counting method relative to control
[4] = biological target: Dual specificity tyrosine-phosphorylation-regulated kinase 3 (Homo sapiens) (UniProt O43781); assay: Inhibition of recombinant full-length human DYRK3 at 1 uM using RRRFRPASPLRGPPK as substrate measured after 40 mins in presence of [gamma33P]ATP by scintillation counting method relative to control
Chain of Dual specificity tyrosine-phosphorylation-regulated kinase 3 (Homo sapiens) (O43781 whole entry): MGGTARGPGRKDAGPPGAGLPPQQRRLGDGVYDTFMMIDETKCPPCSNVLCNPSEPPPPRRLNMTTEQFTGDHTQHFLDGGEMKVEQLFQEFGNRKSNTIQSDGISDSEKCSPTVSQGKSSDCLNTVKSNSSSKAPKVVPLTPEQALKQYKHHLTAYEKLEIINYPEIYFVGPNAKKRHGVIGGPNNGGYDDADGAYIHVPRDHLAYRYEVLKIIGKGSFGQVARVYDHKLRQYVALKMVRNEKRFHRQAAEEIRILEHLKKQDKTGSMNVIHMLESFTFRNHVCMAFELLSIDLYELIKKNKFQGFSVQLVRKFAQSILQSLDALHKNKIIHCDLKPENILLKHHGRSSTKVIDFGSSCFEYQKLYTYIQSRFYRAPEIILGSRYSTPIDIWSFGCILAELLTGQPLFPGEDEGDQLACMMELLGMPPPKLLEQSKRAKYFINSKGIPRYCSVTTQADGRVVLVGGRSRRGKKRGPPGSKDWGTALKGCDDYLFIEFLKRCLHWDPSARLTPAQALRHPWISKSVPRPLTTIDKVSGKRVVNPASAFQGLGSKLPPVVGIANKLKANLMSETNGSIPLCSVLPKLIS

NCI-H1299 [5] = assay: Antiproliferative activity against human H1299 cells assessed as inhibition of cell viability after 72 hrs by CCK-8 assay; format: functional, cell-based; settings: NCI-H1299, 72 h
Summary of the method: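 Cells kept at 37 °C, 5% CO2 in DMEM or RPMI-1640 with 10% FBS and 1% penicillin/streptomycin, then seeded at 3000 cells/well (adherent) or 10,000 cells/well (suspension). Exposed to a range of concentrations for 72 h. CCK-8 added for 1-4 h before reading A450. […] Three independent experiments.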

[6] = biological target: Ephrin type-A receptor 7 (Homo sapiens) (UniProt Q15375); assay: Inhibition of recombinant human EphA7 (613 to 909 residues) at 1 uM using KTFCGTPEYLAPEVRREPRILSEEEQEMFRDFDYIADWC as substrate measured after 40 mins in presence of [gamma33P]ATP by scintillation counting method relative to control
Chain of Ephrin type-A receptor 7 (Homo sapiens) (Q15375 28-998 limits assumed): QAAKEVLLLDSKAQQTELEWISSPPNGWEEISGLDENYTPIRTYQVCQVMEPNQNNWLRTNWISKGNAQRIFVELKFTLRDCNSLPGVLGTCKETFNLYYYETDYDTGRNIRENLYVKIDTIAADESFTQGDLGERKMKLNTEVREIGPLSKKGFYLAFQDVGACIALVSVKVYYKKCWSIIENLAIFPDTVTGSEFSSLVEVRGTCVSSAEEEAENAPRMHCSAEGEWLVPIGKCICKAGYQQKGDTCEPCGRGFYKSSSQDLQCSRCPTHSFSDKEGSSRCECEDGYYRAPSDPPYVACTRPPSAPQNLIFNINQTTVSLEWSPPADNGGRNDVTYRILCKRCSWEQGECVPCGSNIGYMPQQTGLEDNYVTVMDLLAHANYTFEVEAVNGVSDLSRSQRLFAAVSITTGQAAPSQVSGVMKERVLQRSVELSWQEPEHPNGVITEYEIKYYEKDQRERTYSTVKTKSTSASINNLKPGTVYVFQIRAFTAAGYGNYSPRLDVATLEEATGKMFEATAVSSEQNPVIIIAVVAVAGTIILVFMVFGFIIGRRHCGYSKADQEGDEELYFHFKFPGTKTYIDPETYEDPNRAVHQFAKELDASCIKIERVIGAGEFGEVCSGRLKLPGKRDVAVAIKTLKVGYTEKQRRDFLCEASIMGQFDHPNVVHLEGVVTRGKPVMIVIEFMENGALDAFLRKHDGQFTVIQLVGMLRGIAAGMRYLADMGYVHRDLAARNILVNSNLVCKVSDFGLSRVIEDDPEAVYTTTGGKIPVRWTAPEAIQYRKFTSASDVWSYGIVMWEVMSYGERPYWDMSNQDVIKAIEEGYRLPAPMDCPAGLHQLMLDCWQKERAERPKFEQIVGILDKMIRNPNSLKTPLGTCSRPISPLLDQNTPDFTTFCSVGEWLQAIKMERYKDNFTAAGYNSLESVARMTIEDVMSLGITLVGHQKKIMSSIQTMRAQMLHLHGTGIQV

[7] = tested on: Serine/threonine-protein kinase Chk2 (Homo sapiens), O96017 [R145W]; assay: Inhibition of recombinant human CHK2 R145W mutant (5 to end residues) at 1 uM using KKKVSRSGLYRSPSMPENLNRPR as substrate measured after 40 mins in presence of [gamma33P]ATP by scintillation counting method relative to control
Summary of the method: (§1)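 Single-point inhibition at 1 µM was measured in the Eurofins KinaseProfiler panel. Values are the mean of two independent experiments.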

[8] = biological target: Insulin receptor (Homo sapiens) (UniProt P06213); assay: Inhibition of recombinant human IR (1005 to 1310 residues) at 1 uM using KKSRGDYMTMQIG as substrate measured after 40 mins in presence of [gamma33P]ATP by scintillation counting method relative to control
[9] = biological target: CDK9/cyclin T1 (Homo sapiens) (UniProt O60563+P50750); assay: Inhibition of recombinant full-length human CDK9/cyclinT1 at 1 uM using KTFCGTPEYLAPEVRREPRILSEEEQEMFRDFDYIADWC peptide as substrate measured after 40 mins in presence of [gamma33P]ATP by scintillation counting method relative to control; format: protein-complex assay
Summary of the method: (§2)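 Percent inhibition of kinase activity at a single compound concentration, measured by the outsourced Eurofins KinaseProfiler panel. Values are the mean of two independent experiments.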

A549 = assay: Inhibition of tumorsphere formation in human A549 cells assessed as reduction in side population ratio by PI/Hoechst 33342 staining based flow cytometry; format: functional, cell-based
[10] = biological target: Bone morphogenetic protein receptor type-2 (Homo sapiens) (UniProt Q13873); assay: Inhibition of recombinant human BMPR2 (172 to 734 residues) at 1 uM using myelin basic protein as substrate measured after 120 mins in presence of [gamma33P]ATP by scintillation counting method relative to control
Chain of Bone morphogenetic protein receptor type-2 (Homo sapiens) (Q13873 whole entry, the tested form may be a part): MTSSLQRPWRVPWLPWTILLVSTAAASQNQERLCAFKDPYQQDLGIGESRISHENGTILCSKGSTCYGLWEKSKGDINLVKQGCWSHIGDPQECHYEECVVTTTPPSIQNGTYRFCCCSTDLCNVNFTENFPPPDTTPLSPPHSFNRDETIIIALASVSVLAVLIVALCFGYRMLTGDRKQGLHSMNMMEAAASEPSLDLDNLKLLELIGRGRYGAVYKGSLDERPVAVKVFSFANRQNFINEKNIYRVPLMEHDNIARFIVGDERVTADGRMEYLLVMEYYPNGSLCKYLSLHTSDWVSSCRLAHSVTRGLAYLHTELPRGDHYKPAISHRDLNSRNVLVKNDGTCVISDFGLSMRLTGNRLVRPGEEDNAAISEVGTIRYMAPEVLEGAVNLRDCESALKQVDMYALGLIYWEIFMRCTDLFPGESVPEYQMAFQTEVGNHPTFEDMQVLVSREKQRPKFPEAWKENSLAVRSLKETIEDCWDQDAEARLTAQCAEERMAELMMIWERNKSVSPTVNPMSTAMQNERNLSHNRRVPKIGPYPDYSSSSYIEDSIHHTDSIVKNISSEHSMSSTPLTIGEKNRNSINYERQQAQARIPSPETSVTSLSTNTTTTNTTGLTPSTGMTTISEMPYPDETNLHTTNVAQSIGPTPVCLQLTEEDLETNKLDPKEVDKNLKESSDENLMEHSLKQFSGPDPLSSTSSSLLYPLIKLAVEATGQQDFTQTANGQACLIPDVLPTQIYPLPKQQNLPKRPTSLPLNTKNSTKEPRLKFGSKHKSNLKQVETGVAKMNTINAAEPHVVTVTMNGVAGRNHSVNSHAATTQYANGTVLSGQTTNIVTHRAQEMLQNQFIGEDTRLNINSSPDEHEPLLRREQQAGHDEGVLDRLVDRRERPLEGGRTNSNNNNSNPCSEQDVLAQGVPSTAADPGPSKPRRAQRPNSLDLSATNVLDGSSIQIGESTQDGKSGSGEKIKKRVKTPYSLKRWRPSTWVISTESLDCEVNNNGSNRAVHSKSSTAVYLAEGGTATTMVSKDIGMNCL

[11] = biological target: Tyrosine-protein kinase JAK3 (Homo sapiens) (UniProt P52333); assay: Inhibition of recombinant human JAK3 (781 to end residues) at 1 uM using GGEEEEYFELVKKKK as substrate measured after 40 mins in presence of [gamma33P]ATP by scintillation counting method relative to control
[12] = biological target: Eukaryotic translation initiation factor 2-alpha kinase 1 (Homo sapiens) (UniProt Q9BQI3); assay: Inhibition of recombinant human HRI (140 to end residues) at 1 uM using RSRSRSRSRSRSRSR as substrate measured after 120 mins in presence of [gamma33P]ATP by scintillation counting method relative to control
Chain of Eukaryotic translation initiation factor 2-alpha kinase 1 (Homo sapiens) (Q9BQI3 whole entry): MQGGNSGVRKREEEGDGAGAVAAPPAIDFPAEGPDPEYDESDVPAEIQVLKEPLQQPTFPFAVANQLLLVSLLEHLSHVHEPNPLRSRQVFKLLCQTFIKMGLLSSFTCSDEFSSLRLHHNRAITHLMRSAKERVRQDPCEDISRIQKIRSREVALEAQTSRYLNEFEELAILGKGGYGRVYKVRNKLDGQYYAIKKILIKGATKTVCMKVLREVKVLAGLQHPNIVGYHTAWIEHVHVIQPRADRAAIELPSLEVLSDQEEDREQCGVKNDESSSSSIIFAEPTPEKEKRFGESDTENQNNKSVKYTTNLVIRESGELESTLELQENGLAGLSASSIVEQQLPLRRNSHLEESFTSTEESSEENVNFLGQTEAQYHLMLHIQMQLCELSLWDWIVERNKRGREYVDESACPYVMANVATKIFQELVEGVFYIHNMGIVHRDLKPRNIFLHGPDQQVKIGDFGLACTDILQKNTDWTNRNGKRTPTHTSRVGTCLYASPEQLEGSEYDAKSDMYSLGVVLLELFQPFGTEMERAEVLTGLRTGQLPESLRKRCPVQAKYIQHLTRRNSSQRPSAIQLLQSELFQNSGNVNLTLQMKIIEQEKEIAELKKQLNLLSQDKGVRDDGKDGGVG

NCI-H1299 [13] = assay: Induction of apoptosis in human H1299 cells assessed as viable cells at 0.5 uM after 48 hrs by AnnexinV-FITC/PI staining-based flow cytometric analysis (reference value: 97.1%); format: functional; settings: NCI-H1299, 48 h, read-out: Activity
[14] = biological target: Mitogen-activated protein kinase 1 (Homo sapiens) (UniProt P28482); assay: Inhibition of recombinant full-length human MAPK1 at 1 uM using MBP as substrate measured after 40 mins in presence of [gamma33P]ATP by scintillation counting method relative to control
Chain of Mitogen-activated protein kinase 1 (Homo sapiens) (P28482 whole entry): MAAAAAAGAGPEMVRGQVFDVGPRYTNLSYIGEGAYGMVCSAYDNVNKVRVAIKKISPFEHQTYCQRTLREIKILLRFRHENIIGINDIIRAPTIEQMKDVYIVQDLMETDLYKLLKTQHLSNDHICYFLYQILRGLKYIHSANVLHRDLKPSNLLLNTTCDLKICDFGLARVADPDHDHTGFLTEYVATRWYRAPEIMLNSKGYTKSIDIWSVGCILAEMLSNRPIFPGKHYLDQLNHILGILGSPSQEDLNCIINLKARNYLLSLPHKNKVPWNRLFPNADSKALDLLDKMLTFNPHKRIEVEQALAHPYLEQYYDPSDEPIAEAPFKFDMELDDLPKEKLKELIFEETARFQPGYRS

MCF7 = assay: Antiproliferative activity against human MCF7 cells assessed as inhibition of cell viability at 10 uM after 72 hrs by CCK-8 assay relative to control; format: functional; settings: MCF7, 72 h
Summary of the method: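 Single-concentration viability screen using CCK-8. Cells were seeded at 3000/well and treated for 72 h. A450 read after 1-4 h with reagent. Percent inhibition calculated against untreated control and blank wells as (Ac−As)/(Ac−Ab)×100%.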

[15] = Half life in Sprague-Dawley rat liver microsomes at 2 uM in presence of NADPH measured up to 1 hr by HPLC analysis; format: ADME, Microsome
Summary of the method: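 Compound at 2 μM incubated at 37 °C with liver microsomes (1 mg/mL), 3 mM MgCl2 and 0.1 M phosphate buffer pH 7.4; 5 min preincubation, then started with 3 mM NADPH. Aliquots (n = 3) at 0, 10, 20, 30, 45, 60 min quenched with ice-cold acetonitrile, centrifuged, supernatant by HPLC. t1/2 from linear-regression kinetic constant k.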

[16] = biological target: Macrophage-stimulating protein receptor (Homo sapiens) (UniProt Q04912); assay: Inhibition of human Ron (983 to end residues) at 1 uM using GGMEDIYFEFMGGKKK as substrate measured after 40 mins in presence of [gamma33P]ATP by scintillation counting method relative to control; summary of the method: as §2
Chain of Macrophage-stimulating protein receptor (Homo sapiens) (Q04912 25-304 limits assumed): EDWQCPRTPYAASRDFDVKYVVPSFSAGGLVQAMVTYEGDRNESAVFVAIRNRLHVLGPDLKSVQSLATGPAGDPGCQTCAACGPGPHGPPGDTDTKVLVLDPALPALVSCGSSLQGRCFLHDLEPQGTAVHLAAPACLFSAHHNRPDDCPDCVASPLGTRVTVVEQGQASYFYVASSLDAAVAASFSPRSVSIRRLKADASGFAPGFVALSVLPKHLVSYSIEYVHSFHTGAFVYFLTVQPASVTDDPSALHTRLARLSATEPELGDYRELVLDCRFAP
Chain of Macrophage-stimulating protein receptor (Homo sapiens) (Q04912 310-1400 limits assumed): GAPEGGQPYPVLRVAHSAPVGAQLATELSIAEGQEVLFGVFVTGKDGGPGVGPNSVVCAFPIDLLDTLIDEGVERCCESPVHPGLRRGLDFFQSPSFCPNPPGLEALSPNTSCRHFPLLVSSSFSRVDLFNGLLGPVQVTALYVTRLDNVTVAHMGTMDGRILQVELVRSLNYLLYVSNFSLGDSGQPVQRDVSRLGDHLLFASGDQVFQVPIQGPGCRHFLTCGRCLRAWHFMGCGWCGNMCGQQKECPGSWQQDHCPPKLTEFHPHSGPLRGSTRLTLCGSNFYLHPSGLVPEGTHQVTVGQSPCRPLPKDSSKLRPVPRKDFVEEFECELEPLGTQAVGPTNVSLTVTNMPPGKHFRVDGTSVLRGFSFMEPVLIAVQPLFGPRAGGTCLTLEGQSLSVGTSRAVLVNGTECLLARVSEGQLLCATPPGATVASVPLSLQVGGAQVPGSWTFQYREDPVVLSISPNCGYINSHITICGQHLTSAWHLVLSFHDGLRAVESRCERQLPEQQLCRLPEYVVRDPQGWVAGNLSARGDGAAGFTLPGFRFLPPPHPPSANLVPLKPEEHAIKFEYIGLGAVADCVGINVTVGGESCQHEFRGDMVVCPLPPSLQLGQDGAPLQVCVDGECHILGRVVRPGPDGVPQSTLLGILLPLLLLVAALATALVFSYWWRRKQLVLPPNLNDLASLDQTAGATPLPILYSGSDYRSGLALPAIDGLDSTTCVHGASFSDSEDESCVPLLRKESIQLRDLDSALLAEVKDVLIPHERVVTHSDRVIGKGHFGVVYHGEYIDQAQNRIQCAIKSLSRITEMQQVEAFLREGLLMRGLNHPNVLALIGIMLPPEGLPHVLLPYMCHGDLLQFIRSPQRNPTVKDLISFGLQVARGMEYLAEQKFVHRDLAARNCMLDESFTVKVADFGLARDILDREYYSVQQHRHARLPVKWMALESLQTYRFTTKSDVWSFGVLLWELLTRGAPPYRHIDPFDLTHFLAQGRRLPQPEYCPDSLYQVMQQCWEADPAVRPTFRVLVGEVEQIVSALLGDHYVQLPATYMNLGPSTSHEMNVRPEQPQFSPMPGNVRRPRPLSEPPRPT

[17] = biological target: Ephrin type-B receptor 3 (Homo sapiens) (UniProt P54753); assay: Inhibition of recombinant human EphB3 (599 to 920 residues) at 1 uM using poly(Glu, Tyr) 4:1 as substrate measured after 40 mins in presence of [gamma33P]ATP by scintillation counting method relative to control; summary of the method: as §1
NCI-H1299 [18] = assay: Induction of cell cycle arrest in human H1299 cells assessed as accumulation at G2/M phase after 24 hrs by propidium iodide/RNase staining based flow cytometric analysis; format: functional
Summary of the method: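 A549 and H1299 plated at 5×10^5 cells/mL in 6-well plates, treated after adherence for 24 h. Washed with PBS, fixed overnight in ice-cold 75% ethanol, stained with propidium iodide plus RNase A for 30 min at 37 °C, analysed by flow cytometry for phase distribution. Means ± SD, three independent experiments.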

SMILES: CN(C)C(=O)c1cc2cnc(Nc3ccc(NC(=O)CCCCCCCN=C=S)cc3)nc2n1C1CCCC1
- inhibition [1]: -1%
- inhibition [2]: 71%
- inhibition [3]: -8%
- inhibition [4]: 17%
- IC50 (NCI-H1299 [5]): 0.203 µM
- inhibition [6]: 6%
- inhibition [7]: 52%
- inhibition [8]: -6%
- inhibition [9]: 98%
- inhibition (A549): Dose-dependent effect
- inhibition [10]: 73%
- inhibition [11]: 83%
- inhibition [12]: 30%
- viability at 0.5 µM (NCI-H1299 [13]): 94.5%
- inhibition [14]: 3%
- inhibition at 10 µM (MCF7): 98%
- half-life at 2 µM [15]: 40.8 min
- inhibition [16]: 72%
- inhibition [17]: 12%
- Activity (NCI-H1299 [18]): Dose-dependent effect
